Common to all, as to type: functional, cell-based
The subject of assay [1] is K562. Nature of the assay: Cytotoxicity against human K562 cells after 48 hrs. To be noted: K562, 48 h. A digest of the protocol: (§1)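 Cells from the Shanghai Cell Bank were kept in RPMI1640 with 15% hormone-free heat-inactivated FBS, 2 mM glutamine, 100 U/mL penicillin G and 100 µg/mL streptomycin. Seeding was 5 × 10^4 cells/mL for K562 and 4 × 10^4 cells/mL for A549 and HepG2. Cells were exposed to compound for 48 h, and viability was read by CCK-8 at 450 and 650 nm. IC50 values come from triplicate experiments.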

The test system of assay [2] is A549. Nature of the assay: Cytotoxicity against human A549 cells after 48 hrs. To be noted: A549, 48 h. In short, it runs like this: as §1
Assay [3] relates to HepG2. Nature of the assay: Cytotoxicity against human HepG2 cells after 48 hrs. To be noted: HepG2, 48 h. In short, it runs like this: as §1

Bounds are passed on as bounds.

As to `C=C1[C@@H]2C[C@@H](O)[C@@H]3[C@](C2)(C(=O)O[C@H]2CC[C@@]4(C)CO[C@H]5OC[C@]23[C@H]54)[C@@H]1O` [SCULPONEATIN B], the IC50 in assay [1], in assay [2] and in assay [3] was greater than 10 µM in each case.

As for `C=C1C(=O)[C@]23C[C@H]1C[C@@H](O)[C@H]2[C@]12CO[C@H]4O[C@@H](O)[C@](C)(CC[C@@H]1OC3=O)[C@@H]42` [SCULPONIN G], the IC50 in assay [1], in assay [2] and in assay [3] was greater than 10 µM throughout.

Take `C=C1[C@@H]2C[C@H](O)[C@@H]3[C@](C2)(C(=O)O[C@H]2C[C@H](O)C(C)(C)[C@H]4[C@H](O)OC[C@@]243)[C@@H]1OC(C)=O` [SCULPONIN F]: the IC50 in assay [1], in assay [2] and in assay [3] was greater than 10 µM throughout.

On to `C=C1C(=O)O[C@H]2/C=C(\C)C[C@@H]3C=C(CC/C=C(\C)CC[C@H]12)C(=O)O3`, for which the half-maximal inhibitory concentration (IC50) (usually the concentration needed to halve the response being measured) in assay [1] came to 1.25 µM; in assay [2], 1.96 µM; in assay [3] it was 1.4 µM.

Take `C=C1[C@@H]2C[C@H](O)[C@@H]3[C@](C2)(C(=O)OC2O[C@H](O)[C@@H]4[C@@](C)(CO)CC[C@H](O)[C@]243)[C@@H]1O` (some centres undefined) [SCULPONEATIN D]: the IC50 in assay [1], in assay [2] and in assay [3] was greater than 10 µM throughout.

With `C=C1C(=O)[C@]23C[C@H]1C[C@@H](O)[C@H]2[C@@]12CO[C@@H](O)[C@@H]1C(C)(C)CC[C@@H]2OC3=O` [NODOSIN], the IC50 in assay [1] was 0.54 µM; in assay [2] it was greater than 10 µM; in assay [3] it was 1.92 µM.

Take `C=C1C(O)[C@]23C[C@H]1C[C@H](O)[C@H]2[C@]12CCC[C@@](C)(CO)[C@H]1[C@H](O)[C@]3(O)OC2` (some centres undefined) [SCULPONIN K]: the IC50 in assay [1], in assay [2] and in assay [3] was greater than 10 µM throughout.

With `C=C1[C@@H]2C[C@@H](O)[C@@H]3[C@](C2)(C(=O)O[C@H]2C[C@H](O)C(C)(C)[C@H]4[C@H](O)OC(=O)[C@@]243)[C@@H]1O` [EMEMOGIN], the IC50 in assay [1], in assay [2] and in assay [3] was greater than 10 µM in each case.

For the compound `C=C1C(=O)O[C@H]2/C=C(\C)C[C@@H]3C=C(C/C=C/[C@@](C)(OO)CC[C@H]12)C(=O)O3`, the half-inhibitory concentration (IC50) in assay [1] was 1.2 µM; in assay [2], 1.55 µM; in assay [3] it was 0.9 µM.

As to `C=C1[C@@H]2CC(=O)[C@H]3[C@]45C=CC[C@@](C)(CO)[C@H]4[C@H](O)[C@](O)(OC5)[C@]3(C2)[C@@H]1O` [SCULPONIN L], the IC50 in assay [1], in assay [2] and in assay [3] was greater than 10 µM in each case.

As for `CC1(C)[C@H]2[C@H](O)OC[C@@]23[C@H](C[C@@H]1O)OC(=O)[C@@]12C[C@@H](C[C@@H](O)[C@H]13)[C@@]1(CCC3=C(O1)[C@]14C[C@H]3C[C@@H](O)[C@H]1[C@]13CO[C@@H]5OC[C@](C)(CC[C@@H]1OC4=O)[C@@H]53)C2=O` [SCULPONIN E], the IC50 is 2 µM in assay [1], 1.85 µM in assay [2] and 1.62 µM in assay [3].

Take `C=C1C(=O)[C@]23C[C@H]1C[C@H](O)[C@H]2[C@@]12CO[C@@H](O)[C@@H]1C(C)(C)CC[C@@H]2OC3=O` [EPINODOSIN]: the half-inhibitory concentration (IC50) in assay [1] came out at 0.56 µM; in assay [2], 2.1 µM; in assay [3], 1.62 µM.

In the case of `C=C1[C@@H]2C[C@@H](O)[C@@H]3[C@](C2)(C(=O)O[C@H]2CC[C@]4(C)[C@H]5[C@H](OC[C@@]253)O[C@@H]4O)[C@@H]1O` [SCULPONIN J], the IC50 in assay [1], in assay [2] and in assay [3] was greater than 10 µM throughout.

Consider `C[C@]12CC[C@@H]3OC(=O)[C@@]45C[C@@H](C[C@@H](O)[C@H]4[C@]34CO[C@H](OC1)[C@H]24)[C@@]1(CCC2=C(O1)[C@]13C[C@H]2C[C@@H](O)[C@H]1[C@]12CO[C@@H]4OC[C@](C)(CC[C@@H]1OC3=O)[C@@H]42)C5=O` [SCULPONIN D], for which the half-inhibitory concentration (IC50) worked out at 1.5 µM in assay [1], 1 µM in assay [2] and 1.12 µM in assay [3].

`C=C1C(=O)[C@]23C[C@H]1C[C@@H](O)[C@H]2[C@]12CO[C@@H]4O[C@H](O)[C@](C)(CC[C@@H]1OC3=O)[C@@H]42` [SCULPONIN H]: the IC50 in assay [1], in assay [2] and in assay [3] was greater than 10 µM throughout.

As for `C=C1[C@@H](O)[C@]23[C@H](O)[C@H]1CC[C@H]2[C@@]12CO[C@@]3(O)[C@@H](O)[C@@H]1C(C)(C)CC[C@@H]2O` [ENMENOL], the IC50 in assay [1], in assay [2] and in assay [3] was greater than 10 µM in each case.

With `C=C1[C@@H]2C[C@@H](O)[C@@H]3[C@](C2)(C(=O)O[C@H]2CC[C@@]4(C)[C@H](O)O[C@H]5OC[C@]23[C@H]54)[C@@H]1O` [SCULPONIN I], the IC50 in assay [1], in assay [2] and in assay [3] was greater than 10 µM in each case.

Regarding `C=C1C(=O)[C@]23C[C@H]1C[C@@H](O)[C@H]2[C@@]1(COC3=O)[C@@H]2[C@H]3OC[C@]2(C)CC[C@H]1O3` [SCULPONEATIN C], the IC50 in assay [1] came out at 0.78 µM; in assay [2], 2.73 µM; in assay [3], 0.68 µM.

Consider `C=C1C(=O)[C@]23C[C@H]1CC[C@H]2[C@@]12CO[C@@H](O)[C@@H]1C(C)(C)[C@@H](O)C[C@@H]2OC3=O` [ENEMIN], for which the values for the concentration for half-maximal inhibition (IC50) in assay [1], in assay [2] and in assay [3] were 1.62 µM, greater than 10 µM and 2.02 µM, respectively.

Regarding `C=C1C(=O)[C@]23C[C@H]1C[C@@H](O)[C@H]2[C@]12CO[C@@H]4OC[C@](C)(CC[C@@H]1OC3=O)[C@@H]42` [SCULPONEATIN A], the IC50 in assay [1] is 1.62 µM; in assay [2], 1.9 µM; in assay [3], 1.77 µM.

`CC1(C)CC[C@@H]2OC(=O)[C@@]34C[C@@H](C[C@H](O)[C@H]3[C@]23CO[C@@H](O)[C@H]13)[C@@H](CO)C4=O` [MAOYECRYSTAL D]: the 50% inhibitory concentration (IC50) in assay [1], in assay [2] and in assay [3] was greater than 10 µM in each case.

Regarding `C=C1[C@@H]2C[C@@H](O)[C@H]3[C@@]45CO[C@@](O)([C@@H](O)[C@@H]4C(C)(C)CC[C@@H]5O)[C@]3(C2)[C@@H]1O` [NERVOSANIN B], the IC50 in assay [1], in assay [2] and in assay [3] was greater than 10 µM throughout.

In the case of `C=C1C(=O)O[C@H]2/C=C(\C)C[C@@H]3C=C(CC[C@@H](OO)C(=C)CC[C@H]12)C(=O)O3`, the half-maximal inhibitory concentration (IC50) in assay [1] was 4.3 µM; in assay [2], 4.18 µM; in assay [3], 3.11 µM.
